Test results from ChEMBL document CHEMBL1144547, “Synthesis, antimalarial, antileishmanial, antimicrobial, cytotoxicity, and methemoglobin (MetHB) formation activities of new 8-quinolinamines” (Bioorg Med Chem, 2007).
Values after ≈ are worked out from the molar mass of the structure shown. Active and inactive are the calls of the source. The calls are words filed in the database; no cut-off is given here.

Assays:
[1] = tested on: Candida albicans; assay: Antifungal activity against Candida albicans ATCC 90028 at 20 ug/mL after 18 to 24 hrs; type: functional, organism-based
[2] = Methemoglobin toxicity in human erythrocytes incubated with mouse liver microsomes assessed as MetHb formation at 20 ug/mL by biotransformation linked assay; parameters: species or system Erythrocyte, Microsome
Procedure, shortened: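 Compound at 20 µg/mL co-incubated 1 h at 37 °C, shaking, with mouse liver microsomes (500 µg protein), human erythrocytes (50% hematocrit suspension), NADPH-regenerating system, KCl, in 100 mM potassium phosphate pH 7.4; cells pelleted, lysed in Triton X-100 phosphate buffer pH 7.8; MetHb relative to total Hb by Evelyn–Malloy spectrophotometry; % versus vehicle control.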

[3] = tested on: Plasmodium berghei; assay: Antimalarial activity as parasite elimination against Plasmodium berghei in mice (Mus musculus) at 100 mg/kg/day peroral dose over 4 days; type: functional, organism-based
Procedure, shortened: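 Mice, 6 per group, infected with drug-sensitive P. berghei; oral dosing on days 0–3 post infection (×4); vehicle-only and chloroquine 10 mg/kg/day×4 oral controls. Curative means no parasites and survival to day D+60; suppressive means negative parasitaemia to D+7.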

[4] = tested on: Vero; assay: Cytotoxicity against Vero cells upto 23.8 ng/ml by neutral red assay; type: cell-based; conditions: chlorocebus sabaeus, in the assay text read “23.8 µg/ml” for “23.8 ng/ml”
Procedure, shortened: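 Vero monkey kidney fibroblasts (ATCC), neutral red uptake read-out; compounds tested up to a highest concentration of 23.8 µg/mL.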

[5] = tested on: Leishmania donovani; assay: Antileishmanial activity against Leishmania donovani promastigotes by Alamar blue assay; type: functional, organism-based
[6] = tested on: Cryptococcus neoformans; assay: Antifungal activity against Cryptococcus neoformans ATCC 90113 after 68 to 72 hrs; type: functional, organism-based
[7] = tested on: Candida albicans; assay: Antifungal activity against Candida albicans ATCC 90028 after 18 to 24 hrs; type: functional, organism-based
[8] = tested on: Nakaseomyces glabratus; assay: Antifungal activity against Candida glabrata ATCC 90030 after 18 to 24 hrs; type: functional, organism-based
[9] = tested on: Pichia kudriavzevii; assay: Antifungal activity against Candida krusei ATCC 6258 after 18 to 24 hrs; type: functional, organism-based
[10] = Selectivity index, Ratio of IC50 in Vero cells to IC50 in chloroquine-resistant Plasmodium falciparum W2; type: functional
[11] = tested on: Plasmodium falciparum; assay: Antimalarial activity against chloroquine-sensitive Plasmodium falciparum D6; type: functional, organism-based
[12] = Selectivity index, Ratio of IC50 in Vero cells to IC50 in chloroquine-sensitive Plasmodium falciparum D6; type: functional
[13] = tested on: Plasmodium falciparum; assay: Antimalarial activity against chloroquine-resistant Plasmodium falciparum W2; type: functional, organism-based

With `COc1cc(NC(C)CCCN)c2ncccc2c1` (stereo not given) [PRIMAQUINE] the Activity [1] was “inactive”, the Activity [2] was 47.9% and the Activity [3] was “inactive”. For the same compound, the Activity [4] was “Non-toxic”, the Activity [5] was “inactive” and the IC50 [5] was 19.9 mg/L (≈ 76.7 µM).
In the case of `C[C@@H]1[C@H](O)[C@@H](C)/C=C/C=C/C=C/C=C/C=C/C=C/C=C/[C@H](O[C@@H]2O[C@H](C)[C@@H](O)[C@H](N)[C@@H]2O)C[C@@H]2O[C@](O)(C[C@@H](O)C[C@@H](O)[C@H](O)CC[C@@H](O)C[C@@H](O)CC(=O)O[C@H]1C)C[C@H](O)[C@H]2C(=O)O` [AMPHOTERICIN B], the IC50 [6] was 0.75 mg/L (≈ 0.812 µM), the MFC [6] was 1.5 mg/L (≈ 1.62 µM) and the IC90 [5] was 0.35 mg/L (≈ 0.379 µM). It also gave an IC50 [7] of 0.25 mg/L (≈ 0.271 µM), an IC50 [8] of 0.07 mg/L (≈ 0.0758 µM) and an MFC [8] of 0.625 mg/L (≈ 0.676 µM). It also gave an MIC [8] of 0.31 mg/L (≈ 0.335 µM) and an IC50 [9] of 0.6 mg/L (≈ 0.649 µM).
In the case of `N=C(N)c1ccc(OCCCCCOc2ccc(C(=N)N)cc2)cc1` [PENTAMIDINE], the IC50 [5] was 1 mg/L (≈ 2.94 µM) and the IC90 [5] was 3.8 mg/L (≈ 11.2 µM).
In the case of `C[C@@H]1CC[C@H]2[C@@H](C)C(=O)O[C@@H]3O[C@@]4(C)CC[C@@H]1[C@]32OO4` [ARTEMISININ], the Selectivity index [10] was 2644, the IC50 [11] was 0.0152 mg/L (≈ 0.0538 µM) and the Selectivity index [12] was 1565. For the same compound, the IC50 [13] was 0.009 mg/L (≈ 0.0319 µM).
